{"source": "ChEMBL document CHEMBL3272226", "about": "“Synthesis and dopaminergic activity of (+/-)-, (+)-, and (-)-2-dipropylamino-5-hydroxy-1,2,3,4-tetrahydronaphthalene” (1976)", "key": {"Rattus norvegicus [1]": {"tested_on": "Rattus norvegicus", "assay": "Dopaminergic activity in (+)-6-(dipropylamino)-5,6,7,8-tetrahydronaphthalen-1-ol-pretreated sc dosed Sprague-Dawley rat assessed as induction of stereotyped behavior administered for 30 to 50 mins", "assay_type": "functional, organism-based", "how_it_was_run": "(§1)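 Sprague-Dawley male rats, three per dose, dosed sc with HCl or HI salts in saline (doses as free base); minimum dose inducing stereotyped behavior lasting 30-50 min determined.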"}, "Canis familiaris [2]": {"tested_on": "Canis familiaris", "assay": "Dopaminergic activity in (+)-6-(dipropylamino)-5,6,7,8-tetrahydronaphthalen-1-ol-pretreated dog assessed as induction of emesis administered intramuscularly measured up to 20 hrs", "assay_type": "functional, organism-based", "conditions": "Canis lupus familiaris", "how_it_was_run": "(§2)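 Dogs, three to five per dose, given im injection of test solutions (HCl or HI salts dissolved in saline, doses as free base); minimum emetic dose determined.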"}, "Rattus norvegicus [3]": {"tested_on": "Rattus norvegicus", "assay": "Dopaminergic activity in sc dosed Sprague-Dawley rat assessed as induction of stereotyped behavior administered for 30 to 50 mins", "assay_type": "functional", "conditions": "for minimal effective dose: Rattus norvegicus, Sprague-Dawley, sc, read-out: MED", "how_it_was_run": "as §1"}, "Canis familiaris [4]": {"tested_on": "Canis familiaris", "assay": "Dopaminergic activity in dog assessed as induction of emesis administered intramuscularly measured up to 20 hrs", "assay_type": "functional, Canis lupus familiaris", "conditions": "for minimal effective dose: Canis lupus familiaris, im, 20 h, read-out: MED", "how_it_was_run": "as §2"}}, "note": "Active and inactive are the calls of the source. The rule behind the calls is not given here.", "data": [{"smiles": "CN1CCc2cccc3c2[C@H]1Cc1ccc(O)c(O)c1-3", "values": [{"measurement": "Activity", "setting": "Rattus norvegicus [1]", "value": "Active"}, {"measurement": "Activity", "setting": "Canis familiaris [2]", "value": "Active"}]}, {"smiles": "CCCN(CCC)C1CCc2cc(O)ccc2C1", "note": "(racemic)", "values": [{"measurement": "minimal effective dose", "setting": "Rattus norvegicus [3]", "value": 13, "unit": "mg/kg"}, {"measurement": "minimal effective dose", "setting": "Canis familiaris [4]", "value": 0.036, "unit": "mg/kg"}]}, {"smiles": "CCCN(CCC)C1CCc2ccc(O)cc2C1", "note": "(racemic)", "values": [{"measurement": "minimal effective dose", "setting": "Rattus norvegicus [3]", "value": 23, "unit": "mg/kg"}, {"measurement": "minimal effective dose", "setting": "Canis familiaris [4]", "value": 0.013, "unit": "mg/kg"}]}, {"smiles": "CCCN(CCC)C1CCc2c(O)cccc2C1", "note": "(racemic) [5-OH-DPAT]", "values": [{"measurement": "MED", "setting": "Rattus norvegicus [3]", "value": 0.09, "unit": "mg/kg"}, {"measurement": "MED", "setting": "Canis familiaris [4]", "value": 0.004, "unit": "mg/kg"}]}, {"smiles": "CCCN(CCC)C1CCc2c(O)cccc2C1", "note": "(single isomer, unassigned; (+)) [5-OH-DPAT]", "values": [{"measurement": "MED", "setting": "Rattus norvegicus [3]", "value": ">1.8", "unit": "mg/kg"}, {"measurement": "MED", "setting": "Canis familiaris [4]", "value": ">0.08", "unit": "mg/kg"}]}, {"smiles": "CCCN(CCC)C1CCc2c(O)cccc2C1", "note": "(single isomer, unassigned; (-))", "values": [{"measurement": "Activity", "setting": "Rattus norvegicus [1]", "value": "Active"}, {"measurement": "Activity", "setting": "Canis familiaris [2]", "value": "Active"}]}, {"smiles": "CCCN(CCC)C1CCc2c(O)cccc2C1", "note": "(single isomer, unassigned; (-)) [5-OH-DPAT]", "values": [{"measurement": "MED", "setting": "Rattus norvegicus [3]", "value": 0.05, "unit": "mg/kg"}, {"measurement": "MED", "setting": "Canis familiaris [4]", "value": 0.002, "unit": "mg/kg"}]}]}
